The source made the active and inactive calls. The calls are words filed in the database; no cut-off is given here.
Columns and labels:
HepG2 [1] = assay: Induction of apoptosis in human HepG2 cells assessed as live cells at 10 uM after 48 hrs by annexin V-FITC/propidium iodide staining based flow cytometry (reference value: 96.7%); type: functional
A549 [2] = assay: Induction of apoptosis in human A549 cells assessed as necrotic cells at 10 uM after 48 hrs by annexin V-FITC/propidium iodide staining based flow cytometry (reference value: […]%); type: functional
A549 [3] = assay: Induction of apoptosis in human A549 cells assessed as late apoptotic cells at 10 uM after 48 hrs by annexin V-FITC/propidium iodide staining based flow cytometry (reference value: 0.88%); type: functional
NCI-H460 [4] = assay: Induction of apoptosis in human NCI-H460 cells assessed as necrotic cells at 10 uM after 48 hrs by annexin V-FITC/propidium iodide staining based flow cytometry (reference value: 1.34%); type: functional
NCI-H460 [5] = assay: Induction of apoptosis in human NCI-H460 cells assessed as late apoptotic cells at 10 uM after 48 hrs by annexin V-FITC/propidium iodide staining based flow cytometry (reference value: 1.29%); type: functional
NCI-H460 [6] = assay: Induction of apoptosis in human NCI-H460 cells assessed as early apoptotic cells at 10 uM after 48 hrs by annexin V-FITC/propidium iodide staining based flow cytometry (reference value: 0.11%); type: functional
NCI-H460 [7] = assay: Induction of apoptosis in human NCI-H460 cells assessed as live cells at 10 uM after 48 hrs by annexin V-FITC/propidium iodide staining based flow cytometry (reference value: 97.3%); type: functional
T47D [8] = assay: Induction of apoptosis in human T47D cells assessed as necrotic cells at 10 uM after 48 hrs by annexin V-FITC/propidium iodide staining based flow cytometry (reference value: 0.8%); type: functional
T47D [9] = assay: Induction of apoptosis in human T47D cells assessed as late apoptotic cells at 10 uM after 48 hrs by annexin V-FITC/propidium iodide staining based flow cytometry (reference value: 6.16%); type: functional
T47D [10] = assay: Induction of apoptosis in human T47D cells assessed as early apoptotic cells at 10 uM after 48 hrs by annexin V-FITC/propidium iodide staining based flow cytometry (reference value: 7.7%); type: functional
T47D [11] = assay: Induction of apoptosis in human T47D cells assessed as live cells at 10 uM after 48 hrs by annexin V-FITC/propidium iodide staining based flow cytometry (reference value: 85.3%); type: functional
MDA-MB-231 [12] = assay: Induction of apoptosis in human MDA-MB-231 cells assessed as necrotic cells at 10 uM after 48 hrs by annexin V-FITC/propidium iodide staining based flow cytometry (reference value: […]); type: functional
MDA-MB-231 [13] = assay: Induction of apoptosis in human MDA-MB-231 cells assessed as late apoptotic cells at 10 uM after 48 hrs by annexin V-FITC/propidium iodide staining based flow cytometry (reference value: 1.53%); type: functional
MDA-MB-231 [14] = assay: Induction of apoptosis in human MDA-MB-231 cells assessed as early apoptotic cells at 10 uM after 48 hrs by annexin V-FITC/propidium iodide staining based flow cytometry (reference value: 0.4%); type: functional
MDA-MB-231 [15] = assay: Induction of apoptosis in human MDA-MB-231 cells assessed as live cells at 10 uM after 48 hrs by annexin V-FITC/propidium iodide staining based flow cytometry (reference value: 98.1%); type: functional
Hep 3B2 [16] = assay: Cytotoxicity against human Hep3B cells assessed as reduction in cell viability after 72 hrs by CCK8 assay
A549 [17] = assay: Induction of apoptosis in human A549 cells assessed as live cells at 10 uM after 48 hrs by annexin V-FITC/propidium iodide staining based flow cytometry (reference value: 92.7%); type: functional
A549 [18] = assay: Induction of apoptosis in human A549 cells assessed as early apoptotic cells at 10 uM after 48 hrs by annexin V-FITC/propidium iodide staining based flow cytometry (reference value: 0.41%); type: functional
HepG2 [19] = assay: Induction of apoptosis in human HepG2 cells assessed as early apoptotic cells at 10 uM after 48 hrs by annexin V-FITC/propidium iodide staining based flow cytometry (reference value: 0.3%); type: functional
HepG2 [20] = assay: Induction of apoptosis in human HepG2 cells assessed as late apoptotic cells at 10 uM after 48 hrs by annexin V-FITC/propidium iodide staining based flow cytometry (reference value: 0.64%); type: functional
HepG2 [21] = assay: Induction of apoptosis in human HepG2 cells assessed as necrotic cells at 10 uM after 48 hrs by annexin V-FITC/propidium iodide staining based flow cytometry (reference value: 2.32%); type: functional
Hep 3B2 [22] = assay: Induction of apoptosis in human Hep3B cells assessed as live cells at 10 uM after 48 hrs by annexin V-FITC/propidium iodide staining based flow cytometry (reference value: 97.9%); type: functional
Hep 3B2 [23] = assay: Induction of apoptosis in human Hep3B cells assessed as late apoptotic cells at 10 uM after 48 hrs by annexin V-FITC/propidium iodide staining based flow cytometry (reference value: 5.25%); type: functional
Hep 3B2 [24] = assay: Induction of apoptosis in human Hep3B cells assessed as necrotic cells at 10 uM after 48 hrs by annexin V-FITC/propidium iodide staining based flow cytometry (reference value: 4.97%); type: functional
4T1 [25] = assay: Antitumor activity against mouse Fluc-labeled 4T1 cells implanted in Balb/c mouse assessed as reduction in tumor weight at 130 mg/kg, ip administered daily for 18 days measured after 8 to 25 days; type: functional, organism-based
Outline: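 Luciferase (Fluc) reporter introduced into 4T1 cells by lentiviral transduction. Cells implanted orthotopically into mammary fat pads of female BALB/c mice aged 6–8 weeks. Once tumours averaged 100 mm3, dosing was daily by IP injection. Bioluminescence imaging was done at days 8 and 25 to reflect viable tumour cell number. Tumour weight was recorded at study end.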

Hep 3B2 [26] = assay: Cell cycle arrest in human Hep3B cells assessed as accumulation at G0/G1 phase after 24 hrs by propidium iodide staining based flow cytometry; type: functional
Outline: (§1)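 Cells were exposed for 24 h to a range of concentrations (625 nM, 2.5 and 10 µM), with DMSO vehicle as control. They were then stained with propidium iodide and analysed by flow cytometry to obtain the percentages of cells in G0/G1, S and G2 phases.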

HepG2 [27] = assay: Cell cycle arrest in human HepG2 cells assessed as accumulation at G0/G1 phase after 24 hrs by propidium iodide staining based flow cytometry; type: functional; outline: as §1
A549 [28] = assay: Cell cycle arrest in human A549 cells assessed as accumulation at G0/G1 phase after 24 hrs by propidium iodide staining based flow cytometry; type: functional; outline: as §1
T47D [29] = assay: Cytotoxicity against human T47D cells assessed as reduction in cell viability after 72 hrs by CCK8 assay; type: functional, cell-based
A549 [30] = assay: Cytotoxicity against human A549 cells assessed as reduction in cell viability after 72 hrs by CCK8 assay; type: functional, cell-based; settings: A549, 72 h
NCI-H1299 = assay: Cytotoxicity against human NCI-H1299 cells assessed as reduction in cell viability after 72 hrs by CCK8 assay; type: functional, cell-based; settings: NCI-H1299, 72 h
NCI-H460 [31] = assay: Cell cycle arrest in human NCI-H460 cells assessed as accumulation at G0/G1 phase after 24 hrs by propidium iodide staining based flow cytometry; type: functional; outline: as §1
T47D [32] = assay: Cell cycle arrest in human T47D cells assessed as accumulation at G0/G1 phase after 24 hrs by propidium iodide staining based flow cytometry; type: functional; outline: as §1
MDA-MB-231 [33] = assay: Cell cycle arrest in human MDA-MB-231 cells assessed as accumulation at G0/G1 phase after 24 hrs by propidium iodide staining based flow cytometry; type: functional; outline: as §1
HepG2 [34] = assay: Cytotoxicity against human HepG2 cells assessed as reduction in cell viability after 72 hrs by CCK8 assay; type: functional, cell-based; settings: HepG2, 72 h
NCI-H460 [35] = assay: Cytotoxicity against human NCI-H460 cells assessed as reduction in cell viability after 72 hrs by CCK8 assay; type: functional, cell-based; settings: NCI-H460, 72 h
MDA-MB-468 = assay: Cytotoxicity against human MDA-MB-468 cells assessed as reduction in cell viability after 72 hrs by CCK8 assay; type: functional, cell-based; settings: MDA-MB-468, 72 h
MDA-MB-231 [36] = assay: Cytotoxicity against human MDA-MB-231 cells assessed as reduction in cell viability after 72 hrs by CCK8 assay; type: functional, cell-based; settings: MDA-MB-231, 72 h
4T1 [37] = assay: Cytotoxicity against mouse 4T1 cells assessed as reduction in cell viability after 72 hrs by CCK8 assay; type: functional, cell-based; settings: 4T1, 72 h
4T1 [38] = assay: Antitumor activity against mouse Fluc-labeled 4T1 cells implanted in Balb/c mouse assessed as tumor growth inhibition at 130 mg/kg, ip administered daily for 18 days measured after 8 to 25 days by bioluminescence assay relative to control; type: functional; settings: 4T1, ip, read-out: TGI
4T1 [39] = assay: Antitumor activity against mouse Fluc-labeled 4T1 cells implanted in Balb/c mouse assessed as tumor growth inhibition at 130 mg/kg, po administered daily via gavage for 18 days by bioluminescence assay relative to control; type: functional; settings: 4T1, po, 432 h, read-out: TGI

SMILES: O=C(CCCCCCC(=O)Nc1ccccc1)NO [VORINOSTAT]
- Activity (HepG2 [1]): 74.9%
- Activity (A549 [2]): 18.1%
- Activity (A549 [3]): 33.4%
- Activity (NCI-H460 [4]): 4.81%
- Activity (NCI-H460 [5]): 6.4%
- Activity (NCI-H460 [6]): 2.2%
- Activity (NCI-H460 [7]): 86.6%
- Activity (T47D [8]): 4.48%
- Activity (T47D [9]): 26.4%
- Activity (T47D [10]): 48.6%
- Activity (T47D [11]): 20.4%
- Activity (MDA-MB-231 [12]): 2.72%
- Activity (MDA-MB-231 [13]): 18.7%
- Activity (MDA-MB-231 [14]): 3.74%
- Activity (MDA-MB-231 [15]): 74.8%
- IC50 (Hep 3B2 [16]): 2.3 µM
- Activity (A549 [17]): 42.1%
- Activity (A549 [18]): 6.41%
- Activity (HepG2 [19]): 5.43%
- Activity (HepG2 [20]): 14%
- Activity (HepG2 [21]): 5.69%
- Activity (Hep 3B2 [22]): 53.2%
- Activity (Hep 3B2 [23]): 32.8%
- Activity (Hep 3B2 [24]): 3.43%
- Activity (4T1 [25]): Active

SMILES: CN(C)C(=O)c1cc2cnc(Nc3ccc(N4CCNCC4)cn3)nc2n1C1CCCC1 [RIBOCICLIB]
- Activity (Hep 3B2 [26]): Active
- Activity (HepG2 [27]): Active
- Activity (A549 [28]): Active
- IC50 (T47D [29]): 6.23 µM
- IC50 (A549 [30]): > 10 µM
- IC50 (NCI-H1299): 5.46 µM
- Activity (NCI-H460 [31]): Active
- Activity (T47D [32]): Active
- Activity (MDA-MB-231 [33]): Active
- IC50 (Hep 3B2 [16]): > 10 µM
- IC50 (HepG2 [34]): > 10 µM
- IC50 (NCI-H460 [35]): > 10 µM
- IC50 (MDA-MB-468): > 10 µM
- IC50 (MDA-MB-231 [36]): > 10 µM
- IC50 (4T1 [37]): > 10 µM
- inhibition in vivo at 130 mg/kg (4T1 [38]): 68.5%
- Activity (4T1 [25]): Active
- inhibition in vivo at 130 mg/kg (4T1 [39]): 38.9%
